The subject of assay [1] is MCF7. As to the kind of experiment: Anti-estrogenic activity in human MCF7 cells assessed as reduction in estradiol-induced increase in cell proliferation incubated for 4 days by WST-8 assay. It counts as functional, cell-based. Conditions: MCF7, 96 h. Put shortly:
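MCF-7 cells in phenol red-free low-glucose D-MEM with 5% sFBS, 2000 cells/well. Serial dilutions, 1×10^-13 to 1×10^-6 M, given with 0.1 nM estradiol, DMSO as control. 4 days in triplicate, medium with compound and estradiol renewed at day 2. Growth read by WST-8, absorbance at 450 nm after 2–4 h. IC50 from sigmoidal dose–response curves.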
In general terms: Tetrazolium dyes change colour on reduction, which living cells bring about.

Assay [2] is filed under the species Homo sapiens. As to the kind of experiment: Ratio of RBA for human recombinant ER beta to RBA for human recombinant ER alpha. In short, it runs like this: (§1)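 Human recombinant ERα or ERβ, 0.5 µg/tube, in buffer of 20 mM Tris–HCl pH 8.0, 0.3 M NaCl, 1 mM EDTA, 10 mM 2-mercaptoethanol, 0.2 mM PMSF. Incubated with 4 nM [6,7-³H]17β-estradiol ± unlabeled competitor, 4 °C, 18 h, in duplicate. Collected on nitrocellulose filter, washed, read by liquid scintillation. RBA taken with estradiol as 100; […] is the ERβ/ERα RBA ratio.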

The subject of assay [3] is MCF7. Kind of assay: Estrogenic activity in human MCF7 cells assessed as increase in cell proliferation incubated for 4 days by WST-8 assay. It counts as functional, cell-based. The note with it: MCF7, 96 h. Put shortly: (§2)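 MCF-7 cells kept in D-MEM with 10% FBS at 37 °C, 5% CO2. Before assay, switched to phenol red-free low-glucose D-MEM with 5% sFBS and seeded at 2000 cells/well. Serial dilutions, 1×10^-13 to 1×10^-6 M, given alone, DMSO as control. 4 days in triplicate, medium replaced after 2 days. WST-8 added, absorbance at 450 nm after 2–4 h. EC50 from sigmoidal curves; Emax relative to E2 as 100.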

For assay [4], the target named is T1, Estrogen receptor (Homo sapiens) (UniProt P03372).
T1 sequence (whole entry): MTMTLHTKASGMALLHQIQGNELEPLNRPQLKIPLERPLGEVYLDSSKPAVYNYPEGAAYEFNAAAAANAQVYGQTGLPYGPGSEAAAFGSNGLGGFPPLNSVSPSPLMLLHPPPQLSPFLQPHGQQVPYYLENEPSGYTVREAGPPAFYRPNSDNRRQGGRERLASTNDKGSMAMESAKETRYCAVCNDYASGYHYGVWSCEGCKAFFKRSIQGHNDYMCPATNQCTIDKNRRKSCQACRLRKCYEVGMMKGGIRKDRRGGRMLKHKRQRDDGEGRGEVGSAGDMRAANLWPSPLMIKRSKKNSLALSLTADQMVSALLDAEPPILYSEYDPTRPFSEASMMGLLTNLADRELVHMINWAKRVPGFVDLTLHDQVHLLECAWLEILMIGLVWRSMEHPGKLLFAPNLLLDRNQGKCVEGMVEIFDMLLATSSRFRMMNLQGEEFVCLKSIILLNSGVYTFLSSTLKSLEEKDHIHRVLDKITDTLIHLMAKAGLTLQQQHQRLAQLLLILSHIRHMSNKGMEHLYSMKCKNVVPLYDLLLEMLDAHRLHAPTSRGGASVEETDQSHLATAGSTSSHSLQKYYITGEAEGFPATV
As to the kind of experiment: Displacement of [6,7-3H]17 beta-estradiol from human recombinant ER alpha assessed as relative binding affinity incubated for 18 hrs at 4 degC by radiometric binding assay relative to estradiol. Put shortly: as §1

The subject of assay [5] is MCF7. Kind of assay: Estrogenic activity in human MCF7 cells assessed as increase in cell proliferation incubated for 4 days by WST-8 assay relative to estradiol. Type of assay: functional. The note with it: MCF7, 96 h. In short, it runs like this: as §2
Assay [6] concerns the target Estrogen receptor beta (Homo sapiens) (UniProt Q92731). As to the kind of experiment: Displacement of [6,7-3H]17 beta-estradiol from human recombinant ER beta assessed as relative binding affinity incubated for 18 hrs at 4 degC by radiometric binding assay relative to estradiol. In short, it runs like this: as §1

This note sets out measurements from ChEMBL document CHEMBL3627694, “Estrogenic activity of bis(4-hydroxyphenyl)methanes with cyclic hydrophobic structure” (Bioorg Med Chem, 2015).

Chain of Estrogen receptor beta (Homo sapiens) (Q92731 whole entry): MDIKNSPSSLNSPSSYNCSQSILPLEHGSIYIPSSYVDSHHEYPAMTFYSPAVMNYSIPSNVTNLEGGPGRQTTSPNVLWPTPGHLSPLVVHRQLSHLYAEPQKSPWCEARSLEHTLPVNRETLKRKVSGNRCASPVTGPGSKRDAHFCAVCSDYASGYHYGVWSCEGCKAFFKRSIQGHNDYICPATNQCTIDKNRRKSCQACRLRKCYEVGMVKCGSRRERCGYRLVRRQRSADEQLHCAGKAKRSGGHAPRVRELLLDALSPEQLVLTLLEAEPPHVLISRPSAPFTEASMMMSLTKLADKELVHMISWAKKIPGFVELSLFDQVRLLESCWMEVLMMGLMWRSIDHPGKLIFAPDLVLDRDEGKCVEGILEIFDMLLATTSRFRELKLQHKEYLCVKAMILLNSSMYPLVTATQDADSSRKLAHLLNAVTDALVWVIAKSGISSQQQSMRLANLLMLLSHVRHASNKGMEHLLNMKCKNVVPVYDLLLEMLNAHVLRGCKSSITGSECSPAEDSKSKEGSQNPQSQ

For orientation: IC50 means the concentration at which inhibition is half-maximal. By EC50 is commonly meant the concentration needed to bring the measured effect to its halfway point. In the case of `Oc1ccc(C(c2ccc(O)cc2)C2CCC(Cl)(Cl)CC2)cc1`, the IC50 in assay [1] is greater than 1000 nM. The Ratio in assay [2] stood at 0.2. Also, the EC50 in assay [3] came to 304 nM. In addition, the RBA in assay [4] worked out at 0.662%; in assay [6], 0.158%. Besides, the Emax in assay [5] came out at 78%.
`Oc1ccc(C(c2ccc(O)cc2)C2CCCC(Cl)(Cl)C2)cc1` (stereo unspecified): in assay [1], the IC50 was greater than 1000 nM. In assay [2], the Ratio turned out to be 1. The EC50 in assay [3] worked out at 4.6 nM. The RBA came to 15.3% in assay [4] and 15.7% in assay [6]. In assay [5], the Emax is 70%.
As to `Oc1ccc(C(c2ccc(O)cc2)C2CCCCC2)cc1`, the IC50 in assay [1] is greater than 1000 nM. The Ratio in assay [2] amounted to 2.3. Moreover, the EC50 in assay [3] was found to be 54.1 nM. In addition, the RBA is 6.71% in assay [4] and 15.5% in assay [6]. For the same compound, the Emax in assay [5] amounted to 79%.
Regarding `CC1(C)CCCC(C(c2ccc(O)cc2)c2ccc(O)cc2)C1` (stereo unspecified), the IC50 in assay [1] was found to be 64.9 nM. For the same compound, in assay [2], the Ratio stood at 0.3. Besides, the EC50 in assay [3] was found to be 2.4 nM. Further, the RBA in assay [4] amounted to 98.8%; in assay [6], 30.7%. In assay [5], the Emax amounted to 74%.
`Oc1ccc(C(c2ccc(O)cc2)C2CCCC3(C2)SCCCS3)cc1` (stereo unspecified): the IC50 in assay [1] was greater than 1000 nM. Besides, the Ratio in assay [2] was 0.2. Besides, the EC50 in assay [3] is 0.39 nM. The results for the RBA in assay [4] and in assay [6] were 50.6% and 8.43%, respectively. Also, the Emax in assay [5] was determined as 80%.
Consider `Oc1ccc(C(c2ccc(O)cc2)C2CCCC(F)(F)C2)cc1` (stereo unspecified), for which, in assay [1], the IC50 is 19.6 nM. The Ratio in assay [2] is 0.7. Besides, the EC50 in assay [3] is 16.6 nM. In addition, the RBA in assay [4] is 5.78%; in assay [6], 4.29%. The Emax in assay [5] was 58%.
For `Oc1ccc(C(c2ccc(O)cc2)C2CCC(F)(F)CC2)cc1`, in assay [1], the half-maximal inhibitory concentration (IC50) was greater than 1000 nM. Moreover, the Ratio in assay [2] worked out at 1.3. Besides, in assay [3], the EC50 amounted to 22.5 nM. In addition, the results for the RBA in assay [4] and in assay [6] were 2.71% and 3.93%, respectively. In addition, in assay [5], the Emax amounted to 80%.
Consider `Oc1ccc(C(c2ccc(O)cc2)C2CCCC3(CCCCC3)C2)cc1` (stereo unspecified), for which the IC50 in assay [1] was greater than 1000 nM. Further, the Ratio in assay [2] is 1.3. In addition, the EC50 in assay [3] is 0.8 nM. Further, the values for the RBA in assay [4] and in assay [6] were 21.9% and 29.3%, respectively. Moreover, the Emax in assay [5] came out at 74%.
Consider `CC1(C)CC(C(c2ccc(O)cc2)c2ccc(O)cc2)CC(C)(C)C1`, for which the IC50 in assay [1] was 63.1 nM. For the same compound, the Ratio in assay [2] was determined as 1.2. Besides, the RBA in assay [4] came out at 28.4%; in assay [6], 35.2%. Also, the Emax in assay [5] stood at 32%.
Take `Oc1ccc(C(c2ccc(O)cc2)C2CCC(Br)(Br)CC2)cc1`: the IC50 in assay [1] is greater than 1000 nM. The Ratio in assay [2] stood at 0.2. Moreover, in assay [3], the EC50 came to 211 nM. In addition, the RBA came out at 0.957% in assay [4] and 0.18% in assay [6]. Also, the Emax in assay [5] was 64%.
For the compound `Oc1ccc(C(c2ccc(O)cc2)C2CCC3(CC2)OCCO3)cc1`, the IC50 in assay [1] was greater than 1000 nM. The Ratio in assay [2] came out at 0.5. The RBA stood at 0.465% in assay [4] and 0.219% in assay [6]. Further, in assay [5], the Emax was 22%.
Consider `CC1(C)CCC(C(c2ccc(O)cc2)c2ccc(O)cc2)CC1`, for which the IC50 in assay [1] was greater than 1000 nM. In addition, the Ratio in assay [2] stood at 1.2. The EC50 in assay [3] is 68.4 nM. Also, the RBA in assay [4] came to 3.64%; in assay [6], 3.02%. Moreover, the Emax in assay [5] turned out to be 72%.
For the compound `Oc1ccc(C(c2ccc(O)cc2)C2CCCC2)cc1`, the IC50 in assay [1] was greater than 1000 nM. For the same compound, the Ratio in assay [2] was found to be 3. Besides, the EC50 in assay [3] worked out at 48.8 nM. Besides, the RBA in assay [4] was 4.61%; in assay [6], 13.7%. Also, in assay [5], the Emax worked out at 69%.
